The results in this text go back to ChEMBL document CHEMBL1157859, “Synthesis of some new pyrimido[2',1':2,3]thiazolo[4,5-b]quinoxaline derivatives as anti-inflammatory and analgesic agents” (2010).

What all share (assay type): functional
Test [1] concerns Rattus norvegicus. Put plainly: Antiinflammatory activity in Sprague-Dawley rat assessed as protection against carrageenan-induced paw edema at 20 mg/kg, po administered 1 hr before carrageenan challenge measured after 1 hr. The method, boiled down: (§1)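 Female Sprague–Dawley rats, fasted 18 h, 6 per group. Given 20 mg/kg orally as an aqueous suspension in distilled water, 1 h before 0.1 mL of 1% w/v carrageenan injected subcutaneously into the left hind footpad. Paw volume was read by mercury plethysmometer before injection and hourly for 4 h. Inhibition % = (Ec − Et)/Ec from edema rates; mean ± S.E, n = 6.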
In general terms: In the carrageenan paw model, swelling and tenderness develop within hours.

Test [2] deals with Rattus norvegicus. Nature of the test: Antiinflammatory activity in Sprague-Dawley rat assessed as protection against carrageenan-induced paw edema at 20 mg/kg, po administered 1 hr before carrageenan challenge measured after 2 hrs. A digest of the protocol:
as §1

Test [3] relates to Rattus norvegicus. Put plainly: Antiinflammatory activity in Sprague-Dawley rat assessed as protection against carrageenan-induced paw edema at 20 mg/kg, po administered 1 hr before carrageenan challenge measured after 3 hrs. The method, boiled down: as §1
Test [4] has as its system Mus musculus. Nature of the test: Analgesic activity in Swiss mouse at 20 mg/kg, po assessed as reaction time after 30 mins by hot plate method. A digest of the protocol: (§2)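 Swiss mice (25–30 g, both sexes), 6 per group, given an oral aqueous suspension at 20 mg/kg. Reaction time on a hot plate was taken as the interval to hind-paw licking or jumping, with a 60 s cut-off. It was measured before dosing (0 min) and at 15, 30, 60 and 90 min after treatment. Mean of six animals.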

Test [5] deals with Mus musculus. Nature of the test: Analgesic activity in Swiss mouse at 20 mg/kg, po assessed as reaction time after 60 mins by hot plate method. The method, boiled down:
as §2
(Thermal pain tests record how soon the animal reacts.)

For test [6], the system named is Mus musculus. Put plainly: Analgesic activity in Swiss mouse at 20 mg/kg, po assessed as reaction time after 90 mins by hot plate method. A digest of the protocol:
as §2

The subject of test [7] is Mus musculus. Nature of the test: Analgesic activity in Swiss albino mouse assessed as protection against acetic acid-induced writhing at 20 mg/kg, po after 30 mins. A digest of the protocol:
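Swiss mice (25–30 g, both sexes), fasted 16 h, 6 per group. Dosed orally at 20 mg/kg as an aqueous suspension; controls got distilled water. After 30 min, 0.7% aqueous acetic acid was given at 10 mL/kg. Writhes were counted for 20 min. % protection = (control mean − treated mean)/control mean × 100.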
For orientation: An intraperitoneal irritant provokes the stretching counted in writhing tests.

Test [8] concerns Mus musculus. Nature of the test: Analgesic activity in Swiss albino mouse assessed as protection against acetic acid-induced writhing at 20 mg/kg, po after 1 hr.
Test [9] concerns Mus musculus. Put plainly: Analgesic activity in Swiss albino mouse assessed as protection against acetic acid-induced writhing at 20 mg/kg, po after 2 hrs.
Test [10] has as its system Mus musculus. Nature of the test: Analgesic activity in Swiss albino mouse assessed as protection against acetic acid-induced writhing at 20 mg/kg, po after 3 hrs.

Take `O=c1cc(/N=C/c2ccncc2)nc2sc3nc4ccccc4nc3n12`: the Activity in the test with Rattus norvegicus [1] came to 51.1%; in the test on Rattus norvegicus [2], 54.2%; in the test with Rattus norvegicus [3], 33.4%; with Mus musculus [7] it was 60.2%; in the test with Mus musculus [8] it was 64.1%; with Mus musculus [9], 68.2%. The Activity with Mus musculus [10] is listed as 51.1%. Besides, the Time with Mus musculus [4] turned out to be 9.66 s; in the test on Mus musculus [5], 9.82 s; in the test with Mus musculus [6], 10.4 s.
Take `Nc1cc(=O)[nH]c(Sc2nc3ccccc3nc2Cl)n1`: the Activity in the test on Rattus norvegicus [1] came out at 58.8%; with Rattus norvegicus [2] it was 58.3%; with Rattus norvegicus [3], 41.3%; in the test with Mus musculus [7] it was 68%; in the test on Mus musculus [8], 73%; with Mus musculus [9], 75.4%. Further, the Activity with Mus musculus [10] was 57.2%. Also, the results for the Time with Mus musculus [4], in the test with Mus musculus [5] and in the test on Mus musculus [6] were 8.42 s, 9.41 s and 10.7 s, respectively.
As for `Nc1cc(=O)n2c(n1)sc1nc3ccccc3nc12`, the Activity worked out at 55.3% with Rattus norvegicus [1]; 61% with Rattus norvegicus [2]; 41.2% with Rattus norvegicus [3]; 60.4% in the test with Mus musculus [7]; 68% with Mus musculus [8]; 73.3% in the test with Mus musculus [9]. Besides, the Activity with Mus musculus [10] was determined as 46.3%. In addition, the Time is 8.42 s with Mus musculus [4], 9.41 s in the test with Mus musculus [5] and 10.7 s in the test on Mus musculus [6].
With `O=c1c2cc3ccccc3nc2nc2sc3nc4ccccc4nc3n12`, the Activity in the test on Rattus norvegicus [1] turned out to be 45.3%; in the test with Rattus norvegicus [2], 47.6%; with Rattus norvegicus [3], 37.6%; in the test with Mus musculus [7], 40.4%; in the test with Mus musculus [8] it was 46%; with Mus musculus [9], 47.8%. The Activity with Mus musculus [10] turned out to be 35.2%. Moreover, the Time with Mus musculus [4] was 8.84 s; in the test on Mus musculus [5] it was 10.6 s; with Mus musculus [6], 10.9 s.
Consider `O=c1c2cc3c(nc2nc2sc4nc5ccccc5nc4n12)CCCC3`, for which the Activity with Rattus norvegicus [1] is 38.8%; with Rattus norvegicus [2], 41.3%; in the test with Rattus norvegicus [3], 24.3%; in the test on Mus musculus [7] it was 42.2%; with Mus musculus [8] it was 45%; in the test with Mus musculus [9], 45.1%. Besides, the Activity in the test on Mus musculus [10] is given as 34.7%. In addition, the Time in the test on Mus musculus [4] is 8.4 s; in the test with Mus musculus [5], 10.4 s; in the test on Mus musculus [6], 10.7 s.
`O=c1c2ccccc2[nH]c2nc3sc4nc5ccccc5nc4n3c(=O)c12`: the Activity turned out to be 40.2% in the test on Rattus norvegicus [1]; 41.5% in the test with Rattus norvegicus [2]; 30.1% in the test with Rattus norvegicus [3]; 42.5% in the test with Mus musculus [7]; 49% in the test on Mus musculus [8]; 53.1% in the test with Mus musculus [9]. For the same molecule, the Activity in the test with Mus musculus [10] was found to be 38.4%. Besides, the Time amounted to 8.16 s in the test with Mus musculus [4], 9.78 s with Mus musculus [5] and 10.1 s in the test with Mus musculus [6].
For the molecule `O=c1c2ccc(Cl)cc2[nH]c2nc3sc4nc5ccccc5nc4n3c(=O)c12`, the Activity worked out at 43.1% in the test with Rattus norvegicus [1]; 48% in the test with Rattus norvegicus [2]; 31.5% in the test on Rattus norvegicus [3]; 40.5% in the test with Mus musculus [7]; 51% in the test on Mus musculus [8]; 47.3% in the test on Mus musculus [9]. Moreover, the Activity with Mus musculus [10] was determined as 38.3%. For the same molecule, the Time with Mus musculus [4] was found to be 7.07 s; in the test on Mus musculus [5], 9.5 s; in the test with Mus musculus [6], 12.7 s.
For the molecule `Cc1nn(-c2ccccc2)c2nc3nc4sc5nc6ccccc6nc5n4c(=O)c3cc12`, the Activity was determined as 48.6% in the test with Rattus norvegicus [1]; 56.1% in the test on Rattus norvegicus [2]; 33.8% with Rattus norvegicus [3]; 45.7% in the test on Mus musculus [7]; 52% in the test with Mus musculus [8]; 58.3% in the test with Mus musculus [9]. In addition, in the test on Mus musculus [10], the Activity stood at 35.5%. Besides, the Time in the test with Mus musculus [4] was found to be 7.55 s; with Mus musculus [5], 8.6 s; in the test with Mus musculus [6], 12 s.
As to `Cc1cc(C)c2c(N)c3c(=O)n4c(nc3nc2n1)sc1nc2ccccc2nc14`, the Activity with Rattus norvegicus [1] stood at 58.5%; with Rattus norvegicus [2] it was 60.4%; with Rattus norvegicus [3], 45.5%; in the test with Mus musculus [7], 72.2%; in the test with Mus musculus [8], 75%; in the test on Mus musculus [9] it was 76.2%. Further, the Activity in the test on Mus musculus [10] came out at 60.3%. The figures for the Time with Mus musculus [4], in the test on Mus musculus [5] and in the test with Mus musculus [6] were 10.1 s, 10.7 s and 7.62 s, respectively.
For the molecule `O=c1c2c(-c3ccccc3)c3c(nc2nc2sc4nc5ccccc5nc4n12)/C(=C\c1ccccc1)CCC3`, the Activity with Rattus norvegicus [1] turned out to be 41.3%; in the test on Rattus norvegicus [2], 43.8%; in the test on Rattus norvegicus [3] it was 31.9%; in the test on Mus musculus [7], 42.4%; in the test with Mus musculus [8], 47%; in the test on Mus musculus [9] it was 50.3%. Also, in the test on Mus musculus [10], the Activity is listed as 38.6%. Moreover, the Time in the test on Mus musculus [4] stood at 7.51 s; in the test with Mus musculus [5], 8.86 s; in the test with Mus musculus [6], 10.4 s.
For `O=c1c2c(-c3ccc(Cl)cc3)c3c(nc2nc2sc4nc5ccccc5nc4n12)/C(=C\c1ccc(Cl)cc1)CCC3`, the Activity came out at 45.7% with Rattus norvegicus [1]; 43.2% in the test with Rattus norvegicus [2]; 38.2% in the test with Rattus norvegicus [3]; 45% with Mus musculus [7]; 53% with Mus musculus [8]; 55.6% in the test with Mus musculus [9]. For the same molecule, the Activity in the test on Mus musculus [10] was found to be 36.3%. In addition, the Time with Mus musculus [4] amounted to 8.61 s; in the test with Mus musculus [5], 9.06 s; in the test with Mus musculus [6], 9.22 s.
In the case of `COc1ccc(/C=C2/CCCc3c2nc2nc4sc5nc6ccccc6nc5n4c(=O)c2c3-c2ccc(OC)cc2)cc1`, the Activity with Rattus norvegicus [1] worked out at 48%; in the test on Rattus norvegicus [2] it was 52.2%; in the test with Rattus norvegicus [3], 40.1%; in the test with Mus musculus [7], 51.4%; in the test on Mus musculus [8], 53%; with Mus musculus [9], 56.5%. Moreover, the Activity with Mus musculus [10] is listed as 38.6%. Also, the results for the Time in the test with Mus musculus [4], in the test on Mus musculus [5] and in the test with Mus musculus [6] were 8.67 s, 9.82 s and 10.4 s, respectively.
For the molecule `O=C([O-])Cc1ccccc1Nc1c(Cl)cccc1Cl.[Na+]` [DICLOFENAC SODIUM], the Activity with Rattus norvegicus [1] stood at 52.4%; with Rattus norvegicus [2] it was 60.3%; in the test on Rattus norvegicus [3], 42%; in the test on Mus musculus [7], 46%; with Mus musculus [8], 55.2%; with Mus musculus [9] it was 62%. In addition, the Activity with Mus musculus [10] worked out at 39%. Besides, the Time in the test with Mus musculus [4] stood at 10 s; in the test on Mus musculus [5], 11.4 s; with Mus musculus [6], 13.2 s.
